Measured values published in PubChem BioAssay.
Results filed as inconclusive are left out.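 Rule for the calls, unless noted: active = RAM network inhibition above 8.4% in each of two replicates, 3 SD over the compound average; inconclusive = above 8.4% inhibition in only one replicate; inactive = 8.4% inhibition or less in each replicate.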

Columns and labels:
[1] = OD615 S. cerevisiae growth inhibition, permissive medium, pilot counter-assay, permissive growth control for S. cerevisiae lifespan shortening project (AID 705;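 active = growth inhibition above 25% in both replicates, a cutoff set 3 SD above the mean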); conditions: OD615, 24 h, at 10 µM, stronger effect = higher value
Procedure, shortened: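 Timing: 24 h exposure, 30 °C / Material: Saccharomyces cerevisiae strain carrying genetically modified DeaD replicative-lifespan system / Signal: OD at 615 nm / Compound: 10 µM single dose, 0.25% DMSO / Medium: SC raffinose/galactose permissive medium / Evaluation: reduction in yeast growth (OD615)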

[2] = Restrictive medium S. cerevisiae growth inhibition, OD615, pilot screen of yeast lifespan reduction project, restrictive growth control (AID 706;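 active = growth inhibition above a set limit, 3 SD over mean compound inhibition, in both replicates, cut at about 43% in these data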;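 note: modified DeaD lifespan yeast strain shifted to restrictive glucose medium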); conditions: OD615, 48 h, at 10 µM, stronger effect = higher value
Procedure, shortened: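 System: Engineered S. cerevisiae DeaD strain | Detection: OD615 | Buffer or medium: CSMM-D glucose medium | Doses: 10 µM compound, 0.25% DMSO | Timing: 4 h pre-growth plus 48 h compound exposure, 30 °C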

[3] = viability gain of MRP-1-high H69AR cells under doxorubicin, pilot screen, MRP-1 activator project, CellTiter-Glo, duplicate (AID 807;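 active = viability increase at or above a cutoff of the median across tested compounds plus 3 SD, cut at about 8.5% in these data, passing the limit was not always enough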;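 note: compound pretreatment 18-22 h then 72 h combined with doxorubicin; 0% = doxorubicin alone and 100% = vehicle without doxorubicin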); conditions: H69AR viability with doxorubicin, CellTiter-Glo luminescence; at 10 µM; stronger effect = higher value
[4] = growth suppression of beta-catenin knockout HCT116, pilot screen, human colon tumor cells (AID 823;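 active = cell viability at or below a set limit in both duplicate runs, the limit being the all-compound median minus 4 SD, cut at about 23% in these data, passing the limit was not always enough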;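 note: 0% = wells killed by 20 µM Hyamine and 100% = untreated DMSO cell wells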); conditions: CellTiter-Glo, 60 h, at 10 µM, stronger effect = lower value
[5] = growth suppression of PTEN-deleted HCT116, pilot screen, cell-based, HCT116 clonal line, CellTiter-Glo (AID 824;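 active = viability at or below 27.92% in each of two runs, the all-compound median minus 4 SD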;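 note: 0% = 20 µM Hyamine control and 100% = vehicle cell control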); conditions: 60 h, at 10 µM, stronger effect = lower value
[6] = inhibitors of the yeast RAM network, pilot screen, dse1pr::URA3 reporter, 5-FOA selection (AID 869;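 active = inhibition over a set limit, the all-compound mean plus 3 SD, in both replicate runs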;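 note: 0% = DMSO wells with no growth and 100% = 10 µM 1-NA-PP1 with full growth; RAM network block rescues cells from 5-FOA so hits raise OD615 growth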); conditions: S. cerevisiae dse1pr::URA3 5-FOA growth, OD615, 2 d; at 10 µM; stronger effect = higher value; strain carries analog-sensitive mutant Cbk1 kinase
[7] = RAM signaling pathway blockade in yeast – S. cerevisiae, Pdr1DBD-CYC8 efflux-inhibited sensitized strain, primary screen (AID 1298);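 note: 0% = DMSO untreated cells without growth and 100% = 10 µM 1-NA-PP1 full growth; higher means more yeast growth rescued from 5-FOA killing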; conditions: S. cerevisiae cbk1-as DSE1-URA3 strain, 5-FOA growth OD615, 2 d; at 50 µM; stronger effect = higher value

O=C(CSc1ncnc2nc[nH]c12)N1CCOCC1
inactive: growth inhibition [1] -15.7% | growth inhibition [2] -14.4% | viability increase [3] -0.96% | viability [4] 86% | viability [5] 102% | inhibition [6] -0.435% | RAM network inhibition [7] 2.34%

C/C(NCCN1CCOCC1)=C(\C#N)C(N)=O
inactive: growth inhibition [1] -3.8% | growth inhibition [2] -6.1% | viability increase [3] -0.51% | viability [4] 105% | viability [5] 97.6% | inhibition [6] 0.795% | RAM network inhibition [7] 7.19%

Cc1cc(C(=O)N2CCN(Cc3ccc4c(c3)OCO4)CC2)on1
inactive: growth inhibition [1] -6.71% | growth inhibition [2] -10.4% | viability increase [3] 0.9% | viability [4] 97.2% | viability [5] 105% | inhibition [6] 1.79% | RAM network inhibition [7] 2.8%

CC1=C(C(=O)OCC(C)C)C(c2ccccc2Cl)NC(=O)N1C (stereo not given)
inactive: growth inhibition [1] -4.34% | growth inhibition [2] -8.57% | viability increase [3] -3.3% | viability [4] 58.5% | viability [5] 67.8% | inhibition [6] 0.59% | RAM network inhibition [7] 1.74%

O=C(COC(=O)c1cc2ccccc2o1)c1ccccc1
inactive: growth inhibition [1] -8.98% | growth inhibition [2] 2% | viability increase [3] -0.26% | viability [4] 96.9% | viability [5] 98.1% | inhibition [6] -0.115% | RAM network inhibition [7] 2.95%

Fc1cccc(Cl)c1CSc1nnnn1-c1ccc2c(c1)OCO2
inactive: growth inhibition [1] 3.1% | growth inhibition [2] 17.6% | viability increase [3] -5.87% | viability [4] 55.7% | viability [5] 46.4% | inhibition [6] 1.1% | RAM network inhibition [7] 10.2%

O=C(c1coc2ccccc2c1=O)N1CCN(c2cccc(C(F)(F)F)c2)CC1
inactive: growth inhibition [1] -20% | growth inhibition [2] -32.1% | viability increase [3] 0.69% | viability [4] 99.8% | viability [5] 99.9% | inhibition [6] 1.23% | RAM network inhibition [7] 5.68%

COc1cc(CN2CCN(CCOCCO)CC2)cc(OC)c1OC
inactive: growth inhibition [1] -9.5% | growth inhibition [2] -8.52% | viability increase [3] 0.51% | viability [4] 94.5% | viability [5] 96.8% | inhibition [6] 1.11% | RAM network inhibition [7] 4.96%

COc1ccc(S(=O)(=O)N2CCC(C(=O)N3CCc4ccccc4C3)CC2)cc1OC
inactive: growth inhibition [1] 1.07% | growth inhibition [2] 1.26% | viability increase [3] -2.24% | viability [4] 89.4% | viability [5] 87.6% | inhibition [6] -0.455% | RAM network inhibition [7] 5.37%

CCc1ccc(Cn2nnc(C(=O)Nc3cccc(C)c3)c2N)cc1
inactive: growth inhibition [1] -7.21% | growth inhibition [2] -2.92% | viability increase [3] -0.67% | viability [4] 102% | viability [5] 95.9% | inhibition [6] 3.39% | RAM network inhibition [7] 8.18%

CCCc1nc(SCC(=O)NCc2ccc3c(c2)OCO3)c2c(=O)n(C)c(=O)n(C)c2n1
inactive: growth inhibition [1] 1.28% | growth inhibition [2] 7.41% | viability increase [3] -6.51% | viability [4] 61.1% | viability [5] 57.5% | inhibition [6] 2.25% | RAM network inhibition [7] 5.66%

Cn1c(C(=O)N2CCN(c3ccccn3)CC2)cc2c(=O)n(C)c3ccccc3c21
inactive: growth inhibition [1] 2.93% | growth inhibition [2] 16.5% | viability increase [3] -2.39% | viability [4] 102% | viability [5] 97.4% | inhibition [6] 0.875% | RAM network inhibition [7] -0.81%

COc1ccc(CNC(=O)C2CCN(S(=O)(=O)c3cccc4cccnc34)CC2)cc1
inactive: growth inhibition [1] -9.14% | growth inhibition [2] 3.15% | viability increase [3] 0.11% | viability [4] 99.9% | viability [5] 92.2% | inhibition [6] 2.6% | RAM network inhibition [7] 2.66%

Cc1cc(Nc2ccc(F)cc2C)n2ncnc2n1
inactive: growth inhibition [1] -3.29% | growth inhibition [2] -0.445% | viability increase [3] 0.05% | viability [4] 108% | viability [5] 101% | inhibition [6] 1.8% | RAM network inhibition [7] 5.54%

COc1cccc(CNC(=O)Cn2cc3c(n2)CCCCC3)c1
inactive: growth inhibition [1] -12.5% | growth inhibition [2] -19.7% | viability increase [3] -1.29% | viability [4] 92.3% | viability [5] 85.9% | inhibition [6] 1.56% | RAM network inhibition [7] 1.81%
